SENP8 block-1 = inhibitors of human SENP8 protease. recombinant SENP8, Nedd8 substrate fluorescence. Q96LD8. hit rate 0.64% among 360,000. inhibition, % at 20 µM; in the data active means inhibition mostly above about 40%, no sharp cut-off; inactive means mostly below about 27%
SENP7 inh = inhibitors of human SENP7 protease; Q9BQF6; hit rate 1.5% among 330,000; recombinant SENP7, Z-RLRGG-aminoluciferin luminescence, 40 min; AID 434973; inhibition, % at 5 µM;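 active means inhibition above about 50% at the single test dose, limit read from the data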;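 further: plate controls were DMSO with enzyme for no effect and no enzyme buffer wells for full effect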
SENP6 inh = blocks the human protease SENP6 | inhibition, % at 10 µM | hit rate 1.8% among 330,000 | Recombinant SENP6 catalytic domain, aminoluciferin luminescence;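 active means inhibition above about 50% at the single tested dose, limit read from the data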;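 further: plate controls were DMSO wells with enzyme for no effect and DMSO wells lacking enzyme for full effect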
SENP8 block-2 = inhibitors of human SENP8 protease. Q96LD8. purified SENP8, Z-RLRGG-aminoluciferin cleavage, luminescence. inhibition, % at 10 µM. hit rate 1.2% among 330,000. AID 2540; in the data active means inhibition above about 50%
Apaf-1 inh = human Apaf-1 inhibition; O14727; reconstituted apoptosome caspase-3 activity, DEVD-Rh110 fluorescence; inhibition, % at 20 µM; hit rate 0.71% among 330,000; AID 489030; active means inhibition of at least 40% at 20 µM;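 further: plate controls were DMSO wells for no effect and DEVD-CHO caspase inhibitor wells for full effect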
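System: reconstituted apoptosome with Apaf-1, cytochrome c, caspase-9, procaspase-3, dATP; Signal: Rh110 fluorescence intensity; Schedule: 30 min compound preincubation, 50 min activation, room temperature; Reagent: cytochrome c trigger plus (Z-DEVD)2-Rh110 caspase-3 substrate.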
UBC13 polyUb = blocks human UBC13 polyubiquitin chain formation | TR-FRET | P61088 | hit rate 0.47% among 330,000 | inhibition, % at 20 µM; in the data active means inhibition above about 45%, passing the limit was not always enough
Target sequence (P61088 whole entry, looked up): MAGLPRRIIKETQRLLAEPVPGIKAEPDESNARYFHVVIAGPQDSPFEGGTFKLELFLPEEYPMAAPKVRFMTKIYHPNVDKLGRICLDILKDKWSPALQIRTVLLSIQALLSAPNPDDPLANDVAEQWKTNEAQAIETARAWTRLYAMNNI
SENP8 conf = human SENP8 inhibition, confirmed. Recombinant SENP8, Z-RLRGG-aminoluciferin luminescence, 60 min. hit rate 40% among 6,200. inhibition, % at 12.5 µM. shares compounds with SENP7 inh;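 active means mean inhibition across replicates above about 50%, limit read from the data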
SENP6 confirm = human SENP6 inhibition, confirmed; recombinant SENP6, Z-RLRGG-aminoluciferin luminescence; inhibition, % at 12.5 µM; AID 488915; shares compounds with SENP7 inh; hit rate 58% among 6,200
SENP7 confirm = confirmation of human SENP7 protease inhibitors. recombinant SENP7, Z-RLRGG-aminoluciferin luminescence, 40 min. hit rate 69% among 6,200. shares compounds with SENP7 inh. inhibition, % at 12.5 µM. AID 488917
Casp3 select = inhibits human caspase-3 in SENP selectivity test; shares compounds with SENP7 inh; purified caspase-3, Z-DEVD-aminoluciferin luminescence, 60 min; inhibition, % at 12.5 µM; hit rate 60% among 6,200; AID 488918;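 active means mean inhibition above about 50%, limit read from the data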;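 further: plate controls were enzyme with DMSO for no effect and wells without caspase-3 for full effect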
Target sequence (P42574 28-227 limits assumed): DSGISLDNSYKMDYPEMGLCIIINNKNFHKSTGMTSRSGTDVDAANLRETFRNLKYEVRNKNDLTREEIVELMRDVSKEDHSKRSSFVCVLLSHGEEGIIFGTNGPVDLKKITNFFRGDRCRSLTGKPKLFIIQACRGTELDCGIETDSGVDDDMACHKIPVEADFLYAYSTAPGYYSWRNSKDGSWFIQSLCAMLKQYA
Luc interf = counter-screen for SENP inhibitors: luminescence interference; hit rate 39% among 6,200; Pre-incubated SENP8/Z-RLRGG-aminoluciferin, luciferase luminescence interference; AID 488919; inhibition, % at 12.5 µM; shares compounds with SENP7 inh;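 active means mean inhibition above about 50% when retested at one dose, limit read from the data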;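 further: plate controls were DMSO wells with completed reaction for no effect and substrate without enzyme for full effect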
An asterisk follows results filed as active; i = inactive; . = not tested or not shown. Hits are enriched below; roughly 3% of the tested compounds scored in any of these assays.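 How the source made its calls, unless noted: active means mean inhibition above about 50% in the one-dose retest (limit read from the data); inactive means the rest.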

SMILES	SENP8 block-1	SENP7 inh	SENP6 inh	SENP8 block-2	Apaf-1 inh	UBC13 polyUb	SENP8 conf	SENP6 confirm	SENP7 confirm	Casp3 select	Luc interf
CCOc1ccc(-c2ccc(C3=CC(=O)C[C@H](c4ccc(F)cc4)C3)cc2)cc1	-365	.	.	.	.	.	.	.	.	.	.
COc1ccc(S(=O)(=O)N2CCCCC2c2cc(C(=O)N3CCOCC3)no2)cc1 (stereo not given)	15	.	.	.	.	.	.	.	.	.	.
O=C(Nc1cccc(Cl)c1)Nc1ccccc1C(=O)O	-217	100*	99*	97*	5	-10	98*	101*	104*	99*	100*
Cc1ccc(OCc2ccc(C(=O)N3CCOCC3)cc2)cc1C	33	90*	83*	75*	-12	6	-7	74*	94*	84*	80*
O=C(CNc1cccc2ccccc12)N/N=C/c1ccc([N+](=O)[O-])o1	-99	39	80*	9	22	-12	22	40	12	0	-1
Cn1c(/C=N/Nc2nc3ccccc3[nH]2)nc2ccccc21	16	74*	83*	60*	14	-40	62*	59*	82*	52*	15
Nc1ccccc1-c1nc2ccccc2s1	-437	59*	76*	54*	12	8	61*	83*	96*	55*	44
COc1cc2ccccc2cc1C(=O)Nc1ccc(O)cc1	-89	57*	63*	44	11	6	8	37	87*	60*	3
COc1cccc2sc(N(C)c3ccccc3)nc12	16	89*	47	76*	17	13	-8	83*	96*	78*	83*
O=C(Nc1cccc(Cl)c1)c1ccc2c(c1)OCCO2	-3	95*	91*	92*	-2	4	0	93*	101*	89*	94*
Cc1ccc(S(=O)(=O)C[C@@H]2OC[C@H](Cc3ccccc3)N2S(=O)(=O)c2ccc(C)cc2)cc1	6	.	.	.	.	.	.	.	.	.	.
Cc1ccc(NC(=S)c2nc3ccccc3s2)cc1	-83	80*	61*	43	1	-12	11	42	29	28	9
Cc1ccc(C(=O)COC(=O)c2cccc(NC(=O)c3ccc([N+](=O)[O-])cc3[N+](=O)[O-])c2)cc1	10	66*	67*	34	9	-8	22	44	69*	45	46
O=S(=O)(c1cccs1)N1CCN(c2ccccc2)CC1	3	7	-11	0	0	6	.	.	.	.	.
c1ccc(Nc2nc3ccccc3o2)cc1	10	97*	97*	90*	1	-3	10	97*	-1	93*	94*
CC(=O)Oc1ccccc1-c1nc(/C=C/c2ccccc2)no1	20	70*	61*	43	20	7	7	13	20	28	5
COc1ccccc1OCCNC(=O)c1cccc(S(=O)(=O)N2CCN(C)CC2)c1	0	-1	-8	6	26	17	.	.	.	.	.
CC1=NN(C(N)=S)C(=O)C1N=Nc1cccc(Cl)c1 (stereo not given)	12	66*	92*	85*	-4	0	37	90*	100*	90*	88*
O=C(COC(=O)c1ccc([N+](=O)[O-])s1)NCc1ccccc1	12	48	73*	62*	19	-3	58*	72*	21	-1	-8
O=C(COC(=O)c1ccc(O)cc1O)NCCN1C(=O)CSC1=O	8	6	12	-6	6	6	.	.	.	.	.
Cc1ccccc1NC(=O)Cn1c(C)nc2ccc(NC(=O)C3CC3)cc2c1=O	-2	71*	-7	4	-16	-1	6	5	13	8	2
